A short description of assay [1]: Her2 expression decrease, cell viability multiplex – SKBR3 breast tumor cells, AlphaScreen, ATP viability, primary screen (AID 461;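 active = Her2 level under about 52% in both replicate screens, with viability over 70% of control, limit read from the data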;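 for Her2 level: lower value means less Her2 protein in the cells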;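 for viability: percent of carrier control wells set as 100% viability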). As to conditions: SKBR3 Her2 protein level, 18-24 h, measured here: SKBR3 viability, ATP luminescence, at 10 µM.
Assay [2] addresses Receptor tyrosine-protein kinase erbB-2 (Homo sapiens) (UniProt P04626). The description is as above. As to conditions: 18-24 h, at 10 µM, stronger effect = lower value.
A short description of assay [3]: reduced viability of SK-BR-3 breast cancer cells – cell-based, 24 h, human, pilot screen (AID 572).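 Note: compound exposure lasted between 18 and 24 h rather than exactly 24 h; 100% = carrier-treated control wells.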 As to conditions: SK-BR-3 viability, CellTiter-Glo luminescence, at 10 µM, stronger effect = lower value.
Assay [4] in a line: HUVEC growth inhibition – cell-based, human, primary screen (AID 575;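 active = viability at or below 30% in both replicate assays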;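 note: 100% = median of untreated cell wells with 0.1% DMSO on each plate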). As to conditions: HUVEC proliferation, CellTiter-Glo luminescence, 72 h; at 10 µM; stronger effect = lower value. In a few lines:
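Test system: primary human umbilical vein endothelial cells. Quantity: 1250 cells/well. Compound: single 10 µM dose, 0.1% DMSO, from 5x medium stock. Timing: 72 h treatment at 37 °C. Detection: ATP-based CellTiter-Glo luminescent read. Benchmarks: vehicle and MePR control wells. Format: 384-well plates coated with collagen.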

A short description of assay [5]: H69AR cell proliferation blockers – human, duplicate replicates, primary screen (AID 580;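 active = viability at or under a set limit in both replicates, limit being median viability minus 3 SD, cut at about 48% in these data, passing the limit was not always enough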;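 note: 100% = mean luminescence of untreated wells and 0% = no signal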). As to conditions: H69AR lung tumor cells viability, ATP luminescence, 72 h; at 10 µM; stronger effect = lower value.
A short description of assay [6]: MRP1 drug-resistance reversers in H69AR cells – cell-based, doxorubicin co-treatment, pilot screen (AID 601;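 active = viability loss from added drug above about 55%, and viability with drug at most 40%, in both replicates, limit read from the data, passing the limit was not always enough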). As to conditions: CellTiter-Glo, 72 h, at 10 µM; for differential viability (reversal): stronger effect = higher value.
Assay [7] in a line: yeast transport mutant growth inhibition pilot in 384-well plates, post-Golgi transport modulator project (AID 636; in the data active = inhibition above about 31%). As to conditions: absorbance 615 nm, about 18 h, stronger effect = higher value.
Assay [8] can be described thus: growth suppression of yeast trafficking mutant, preliminary HTS, modulators of trafficking downstream of Golgi apparatus project, 1536-format plate, OD 615 nm (AID 637; in the data active = inhibition above about 30%). As to conditions: yeast transport mutant growth, absorbance 615 nm, 18 h; stronger effect = higher value.
Where [9] appears, read: H69AR cells + 2 uM doxorubicin, measured here: viability with 2 uM doxorubicin, stronger effect = lower value.
[10] abbreviates: H69AR cells, compound alone cytotoxicity.

Calls of active or inactive are those of the source.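 Rule for the calls, unless noted: active = viability at or below 10% of carrier control in both of two separate runs; inconclusive = viability at or below 10% in only one of the two runs; inactive = the rest.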

Sequence of Receptor tyrosine-protein kinase erbB-2 (Homo sapiens) (P04626 whole entry, looked up): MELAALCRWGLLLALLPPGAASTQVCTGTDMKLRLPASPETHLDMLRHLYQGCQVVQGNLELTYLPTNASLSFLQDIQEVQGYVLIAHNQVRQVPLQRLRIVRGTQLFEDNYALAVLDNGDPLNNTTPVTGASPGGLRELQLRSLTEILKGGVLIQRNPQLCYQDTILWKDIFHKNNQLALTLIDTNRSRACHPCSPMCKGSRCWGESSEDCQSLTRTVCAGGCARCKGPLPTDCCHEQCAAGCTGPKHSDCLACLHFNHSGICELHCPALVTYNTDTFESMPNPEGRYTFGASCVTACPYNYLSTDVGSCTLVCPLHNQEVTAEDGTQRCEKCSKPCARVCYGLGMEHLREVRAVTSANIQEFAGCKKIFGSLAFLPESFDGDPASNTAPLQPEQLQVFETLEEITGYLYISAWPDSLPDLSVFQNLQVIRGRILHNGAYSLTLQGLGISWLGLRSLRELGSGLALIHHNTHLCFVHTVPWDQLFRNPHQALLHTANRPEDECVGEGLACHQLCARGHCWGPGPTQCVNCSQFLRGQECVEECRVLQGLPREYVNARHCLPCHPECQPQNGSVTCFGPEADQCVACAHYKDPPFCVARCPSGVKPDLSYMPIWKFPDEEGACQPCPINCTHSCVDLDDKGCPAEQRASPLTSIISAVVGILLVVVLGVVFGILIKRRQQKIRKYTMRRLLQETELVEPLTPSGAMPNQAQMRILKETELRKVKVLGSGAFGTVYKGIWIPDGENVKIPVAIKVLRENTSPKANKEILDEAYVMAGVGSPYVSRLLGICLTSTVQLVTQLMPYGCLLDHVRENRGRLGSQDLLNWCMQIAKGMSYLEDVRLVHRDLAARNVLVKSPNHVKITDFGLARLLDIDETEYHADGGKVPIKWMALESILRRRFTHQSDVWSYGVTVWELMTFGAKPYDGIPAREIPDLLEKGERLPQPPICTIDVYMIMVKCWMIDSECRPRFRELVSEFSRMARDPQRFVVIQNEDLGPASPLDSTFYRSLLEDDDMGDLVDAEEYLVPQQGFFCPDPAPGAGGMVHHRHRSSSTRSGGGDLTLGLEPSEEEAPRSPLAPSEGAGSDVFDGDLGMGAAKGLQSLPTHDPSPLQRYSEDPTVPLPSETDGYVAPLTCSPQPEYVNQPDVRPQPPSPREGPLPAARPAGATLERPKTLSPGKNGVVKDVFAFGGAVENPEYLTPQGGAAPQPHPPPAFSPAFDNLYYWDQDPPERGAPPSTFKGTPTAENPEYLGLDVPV

Consider `COc1ccc2cc(CN(CCO)C(=O)c3ccccc3F)c(=O)[nH]c2c1`, for which the viability in assay [1] is 106%; in assay [3], 106% (inactive); in assay [4], 96.9% (inactive); in assay [5] it was 95.3% (inactive); in assay [6] (setting [9]), 86.7%; in assay [6] (setting [10]), 95.3%. Further, the Her2 level in assay [2] was 126% (inactive). Moreover, the differential viability (reversal) in assay [6] (H69AR cells + 2 uM doxorubicin) is 8.58% (inactive). The values for the inhibition in assay [7] and in assay [8] were 2.86% (inactive) and -8.33% (inactive), respectively.
On to `COc1ccc(C(=O)Nc2cccc(-c3nc4ncccc4o3)c2C)cc1OC`, for which the viability was 99% in assay [1]; 99% (inactive) in assay [3]; 81.8% (inactive) in assay [4]; 92.8% (inactive) in assay [5]; 91.2% in assay [6] (setting [9]); 92.8% in assay [6] (setting [10]). The Her2 level in assay [2] is 122% (inactive). Moreover, the differential viability (reversal) in assay [6] (H69AR cells + 2 uM doxorubicin) is 1.52% (inactive). Moreover, the inhibition in assay [7] is 3.42% (inactive); in assay [8], -3.97% (inactive).
`Cc1c2c(nc3nc4ccccc4n13)CC(C)(C)CC2=O`: the viability in assay [1] was 130%; in assay [3] it was 130% (inactive); in assay [4], 91.1% (inactive); in assay [5], 70.9% (inactive); in assay [6] (setting [9]) it was 34%; in assay [6] (setting [10]), 70.9%. The Her2 level in assay [2] was 100% (inactive). The differential viability (reversal) in assay [6] (H69AR cells + 2 uM doxorubicin) is 36.9% (inactive). Moreover, the results for the inhibition in assay [7] and in assay [8] were -3.42% (inactive) and 4.43% (inactive), respectively.
Regarding `O=C(c1ccco1)N1CCN(S(=O)(=O)c2ccc(Oc3ccccc3)cc2)CC1`, the viability was 82% in assay [1]; 82% (inactive) in assay [3]; 78.6% (inactive) in assay [4]; 90.6% (inactive) in assay [5]; 96.8% in assay [6] (setting [9]); 90.6% in assay [6] (setting [10]). In addition, the Her2 level in assay [2] was 102% (inactive). Besides, in assay [6] (H69AR cells + 2 uM doxorubicin), the differential viability (reversal) was -6.27% (inactive). The inhibition in assay [7] is -1.35% (inactive); in assay [8], 5.74% (inactive).
`O=C(NCc1ccco1)C1CC(=O)N(c2ccc(F)cc2)C1` (stereo not given): the viability in assay [1] was 96.5%; in assay [3], 96.5% (inactive); in assay [4], 108% (inactive); in assay [5] it was 108% (inactive); in assay [6] (setting [9]) it was 91.5%; in assay [6] (setting [10]), 108%. For the same compound, the Her2 level in assay [2] is 97% (inactive). For the same compound, in assay [6] (H69AR cells + 2 uM doxorubicin), the differential viability (reversal) was 16% (inactive). Besides, the inhibition in assay [7] is -0.93% (inactive); in assay [8], -1.61% (inactive).
Regarding `CCN(CCCNC(=O)C1CCN(S(=O)(=O)c2cccc3nonc23)CC1)Cc1ccccc1`, the viability in assay [1] was 89%; in assay [3], 89% (inactive); in assay [4] it was 103% (inactive); in assay [5], 92.9% (inactive); in assay [6] (setting [9]), 81.8%; in assay [6] (setting [10]) it was 92.9%. Moreover, in assay [2], the Her2 level is 90% (inactive). Also, the differential viability (reversal) in assay [6] (H69AR cells + 2 uM doxorubicin) is 11.1% (inactive). Also, the values for the inhibition in assay [7] and in assay [8] were -5.39% (inactive) and 2.5% (inactive), respectively.
Regarding `O=C(c1ccc(Cl)c(Cl)c1)N1CCOCC1`, the viability in assay [1] was 102%; in assay [3], 102% (inactive); in assay [4] it was 91.7% (inactive); in assay [5] it was 92.3% (inactive); in assay [6] (setting [9]), 97.7%; in assay [6] (setting [10]), 92.3%. Further, in assay [2], the Her2 level was 103% (inactive). Moreover, in assay [6] (H69AR cells + 2 uM doxorubicin), the differential viability (reversal) is -5.39% (inactive). Moreover, the inhibition in assay [7] was -0.66% (inactive); in assay [8] it was -10.8% (inactive).
Turning to `CCn1cc(C(=O)NCCCOC)c(=O)c2cc(S(=O)(=O)N(C)C3CCCCC3)ccc21`, the viability in assay [1] was 87%; in assay [3], 87% (inactive); in assay [4], 101% (inactive); in assay [5], 90.8% (inactive); in assay [6] (setting [9]) it was 104%; in assay [6] (setting [10]), 90.8%. Besides, the Her2 level in assay [2] was 114% (inactive). Also, in assay [6] (H69AR cells + 2 uM doxorubicin), the differential viability (reversal) is -13% (inactive). The inhibition is -0.9% (inactive) in assay [7] and -5.33% (inactive) in assay [8].
On to `Cc1cccc(NC(=O)CSc2nnc(-c3cc(C)n(-c4ccccc4)c3C)o2)c1C`, for which the viability in assay [1] was 115%; in assay [3], 115% (inactive); in assay [4], 66.3% (inactive); in assay [5], 76.2% (inactive); in assay [6] (setting [9]) it was 80.2%; in assay [6] (setting [10]) it was 76.2%. Further, the Her2 level in assay [2] was 91% (inactive). Further, in assay [6] (H69AR cells + 2 uM doxorubicin), the differential viability (reversal) is -3.98% (inactive). Further, the inhibition in assay [7] is 0.26% (inactive); in assay [8], -6.03% (inactive).
Turning to `CN(Cc1ccccc1)Cc1nc2c(c(=O)n(C)c(=O)n2C)n1Cc1ccc(Cl)cc1`, the viability is 67.5% in assay [1]; 67.5% (inactive) in assay [3]; 84.1% (inactive) in assay [4]; 86% (inactive) in assay [5]; 84.2% in assay [6] (setting [9]); 86% in assay [6] (setting [10]). Further, the Her2 level in assay [2] was 102% (inactive). Besides, the differential viability (reversal) in assay [6] (H69AR cells + 2 uM doxorubicin) is 1.76% (inactive). The inhibition in assay [7] is -0.67% (inactive); in assay [8], 7.05% (inactive).
For the compound `Cn1c(=O)n(C)c2cc(CNc3ccc(N4CCOCC4)c(C(=O)O)c3)ccc21`, the viability is 107% in assay [1]; 107% (inactive) in assay [3]; 113% (inactive) in assay [4]; 89.6% (inactive) in assay [5]; 92.2% in assay [6] (setting [9]); 89.6% in assay [6] (setting [10]). In assay [2], the Her2 level is 89.5% (inactive). Moreover, the differential viability (reversal) in assay [6] (H69AR cells + 2 uM doxorubicin) is -2.67% (inactive). The inhibition in assay [7] is -3.33% (inactive); in assay [8] it was 0.49% (inactive).
Consider `CC1CN(C(=O)CSc2nnc(-c3ccncc3)n2-c2ccccc2)CC(C)O1` (stereo not given), for which the viability in assay [1] is 101%; in assay [3], 101% (inactive); in assay [4], 103% (inactive); in assay [5] it was 97.6% (inactive); in assay [6] (setting [9]), 103%; in assay [6] (setting [10]) it was 97.6%. Further, the Her2 level in assay [2] was 112% (inactive). The differential viability (reversal) in assay [6] (H69AR cells + 2 uM doxorubicin) was -5% (inactive). Besides, the inhibition in assay [7] was -1.08% (inactive); in assay [8], 0.32% (inactive).
In the case of `Cn1c2c(c(=O)n(C)c1=O)CN(CCCN1CCOCC1)CN2`, the viability in assay [1] was 100%; in assay [3], 100% (inactive); in assay [4], 106% (inactive); in assay [5], 108% (inactive); in assay [6] (setting [9]), 101%; in assay [6] (setting [10]), 108%. Moreover, the Her2 level in assay [2] was 86.5% (inactive). For the same compound, the differential viability (reversal) in assay [6] (H69AR cells + 2 uM doxorubicin) was 7.39% (inactive). For the same compound, the inhibition in assay [7] is -5.26% (inactive); in assay [8], -5.27% (inactive).
In the case of `CCc1nn2c(N3CCOCC3)cc(C)nc2c1-c1ccc(F)cc1`, the viability in assay [1] was 92%; in assay [3] it was 92% (inactive); in assay [4], 86.2% (inactive); in assay [5] it was 93.4% (inactive); in assay [6] (setting [9]), 62%; in assay [6] (setting [10]), 93.4%. Further, the Her2 level in assay [2] is 84% (inactive). Besides, in assay [6] (H69AR cells + 2 uM doxorubicin), the differential viability (reversal) is 31.5% (inactive). The inhibition in assay [7] is -6.16% (inactive); in assay [8], 1.75% (inactive).
On to `Cn1c(=O)cc(SCC(=O)N2CCOCC2)c2ccc(Cl)cc21`, for which the viability was 108% in assay [1]; 108% (inactive) in assay [3]; 76.1% (inactive) in assay [4]; 93.2% (inactive) in assay [5]; 83.3% in assay [6] (setting [9]); 93.2% in assay [6] (setting [10]). The Her2 level in assay [2] was 99.5% (inactive). Also, the differential viability (reversal) in assay [6] (H69AR cells + 2 uM doxorubicin) was 9.88% (inactive). Further, the inhibition in assay [7] is -2.37% (inactive); in assay [8], -1.61% (inactive).
As for `Cc1ccc(-c2nn(C)c(=O)c3ccccc23)cc1S(=O)(=O)N1CCOCC1`, the viability is 77% in assay [1]; 77% (inactive) in assay [3]; 83.8% (inactive) in assay [4]; 92.8% (inactive) in assay [5]; 76.8% in assay [6] (setting [9]); 92.8% in assay [6] (setting [10]). In addition, the Her2 level in assay [2] is 83% (inactive). In addition, the differential viability (reversal) in assay [6] (H69AR cells + 2 uM doxorubicin) is 16% (inactive). The inhibition was -5.07% (inactive) in assay [7] and -3.06% (inactive) in assay [8].

The values are drawn from PubChem BioAssay.
